Reference: ChEMBL document CHEMBL2311377, “Trisubstituted thiophene analogues of 1-thiazolyl-2-pyrazoline, super oxidase inhibitors and free radical scavengers” (Bioorg Med Chem, 2013)

Key:
[1] = target: T1, Xanthine dehydrogenase/oxidase (Rattus norvegicus, UniProt P22985); assay: Inhibition of Wistar albino rat xanthine oxidase isolated from liver using xanthine as substrate incubated for 15 mins prior to substrate addition by spectrophotometric analysis
Method in brief: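 Xanthine oxidase was prepared from perfused Wistar albino rat liver. The liver was homogenized in ice-cold 0.05 M phosphate (pH 7.8) with 0.1 mM EDTA and spun at 10,000g. The supernatant was precipitated with 60% ammonium sulfate, dialyzed against phosphate pH 6.8, and protein measured by Lowry. Enzyme was preincubated with compound in DMSO in phosphate pH 7.4 at room temperature for 15 min. Uric acid was read at 295 nm; inhibition was relative to DMSO-only control, and IC50 came from linear regression.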

[2] = system: Radical scavenging activity; assay: Antioxidant activity assessed as inhibition DPPH radical production after 15 mins by spectrophotometric analysis; assay type: functional
Method in brief: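 Compounds at 1–50 in methanol were mixed with an equal volume of methanolic DPPH. Absorbance was compared with a control of DPPH plus methanol without compound, and results are given as percent radical scavenging.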

[3] = target: T1, Xanthine dehydrogenase/oxidase; assay: Competitive inhibition of Wistar albino rat xanthine oxidase isolated from liver using xanthine as substrate by Lineweaver-Burk plot analysis
Method in brief: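 Inhibition type was assessed with the rat liver XO preparation by varying xanthine substrate across 1–5 and analysing by Lineweaver–Burk plot.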

T1 sequence (P22985 whole entry, the tested form may be a part): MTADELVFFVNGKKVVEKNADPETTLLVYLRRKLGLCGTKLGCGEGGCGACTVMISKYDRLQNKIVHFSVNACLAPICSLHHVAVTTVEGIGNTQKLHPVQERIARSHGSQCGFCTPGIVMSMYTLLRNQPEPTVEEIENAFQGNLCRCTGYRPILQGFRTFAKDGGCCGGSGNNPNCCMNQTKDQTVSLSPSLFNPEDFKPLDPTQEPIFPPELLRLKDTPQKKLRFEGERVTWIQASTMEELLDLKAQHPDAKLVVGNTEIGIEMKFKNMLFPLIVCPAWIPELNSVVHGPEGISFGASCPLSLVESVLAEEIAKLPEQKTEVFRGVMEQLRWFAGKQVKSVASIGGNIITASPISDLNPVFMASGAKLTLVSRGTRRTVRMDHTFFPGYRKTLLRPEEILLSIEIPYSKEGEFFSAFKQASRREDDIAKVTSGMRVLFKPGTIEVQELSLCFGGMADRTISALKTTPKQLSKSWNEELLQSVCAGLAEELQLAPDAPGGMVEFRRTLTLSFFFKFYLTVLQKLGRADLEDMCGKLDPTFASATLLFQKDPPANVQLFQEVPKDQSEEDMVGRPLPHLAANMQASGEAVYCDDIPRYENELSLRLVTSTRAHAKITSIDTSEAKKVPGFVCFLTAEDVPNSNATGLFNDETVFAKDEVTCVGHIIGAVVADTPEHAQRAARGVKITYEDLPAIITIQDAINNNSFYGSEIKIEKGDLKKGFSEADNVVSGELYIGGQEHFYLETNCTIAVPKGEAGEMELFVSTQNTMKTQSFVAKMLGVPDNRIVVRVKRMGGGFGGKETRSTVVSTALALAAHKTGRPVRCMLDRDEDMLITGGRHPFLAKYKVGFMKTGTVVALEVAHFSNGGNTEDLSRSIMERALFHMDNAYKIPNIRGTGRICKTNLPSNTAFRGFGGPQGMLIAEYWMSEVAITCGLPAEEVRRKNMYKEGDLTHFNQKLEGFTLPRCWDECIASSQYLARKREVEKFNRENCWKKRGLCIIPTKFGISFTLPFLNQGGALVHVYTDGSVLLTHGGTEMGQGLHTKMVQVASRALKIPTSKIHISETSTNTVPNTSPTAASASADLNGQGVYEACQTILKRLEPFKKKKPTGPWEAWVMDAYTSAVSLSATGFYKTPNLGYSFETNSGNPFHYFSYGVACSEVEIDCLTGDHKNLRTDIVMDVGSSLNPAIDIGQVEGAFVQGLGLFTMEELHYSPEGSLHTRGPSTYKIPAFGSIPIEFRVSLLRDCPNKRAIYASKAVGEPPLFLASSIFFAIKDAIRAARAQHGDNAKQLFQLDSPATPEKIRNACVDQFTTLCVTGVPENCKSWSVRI

IC50 [1]	IC50 [2]	inhibition (INH) [3]	SMILES
26 µM	31.5 µM	–	CCCCc1nc(Cl)c(C2CC(c3cc(Cl)sc3Cl)=NN2c2nc(-c3ccc(Cl)cc3)cs2)[nH]1 (configuration not stated)
20 µM	21.8 µM	–	CCCCc1nc(Cl)c(C2CC(c3cc(Cl)sc3SCc3ccccc3)=NN2c2nc(-c3ccc(Cl)cc3)cs2)[nH]1 (configuration not stated)
23.9 µM	29.3 µM	–	CCCCc1nc(Cl)c(C2CC(c3cc(Cl)sc3S(N)(=O)=O)=NN2c2nc(-c3ccc(Cl)cc3)cs2)[nH]1 (configuration not stated)
36 µM	44.8 µM	–	Clc1ccc(-c2csc(N3N=C(c4cc(Cl)sc4Cl)CC3c3ccc(Cl)cc3)n2)cc1 (configuration not stated)
32 µM	41.5 µM	–	Clc1ccc(-c2csc(N3N=C(c4cc(Cl)sc4SCc4ccccc4)CC3c3ccc(Cl)cc3)n2)cc1 (configuration not stated)
34.2 µM	43 µM	–	NS(=O)(=O)c1sc(Cl)cc1C1=NN(c2nc(-c3ccc(Cl)cc3)cs2)C(c2ccc(Cl)cc2)C1 (configuration not stated)
> 50 µM	> 50 µM	–	Fc1ccc(C2CC(c3cc(Cl)sc3Cl)=NN2c2nc(-c3ccc(Cl)cc3)cs2)cc1 (configuration not stated)
> 50 µM	> 50 µM	–	Fc1ccc(C2CC(c3cc(Cl)sc3SCc3ccccc3)=NN2c2nc(-c3ccc(Cl)cc3)cs2)cc1 (configuration not stated)
> 50 µM	> 50 µM	–	NS(=O)(=O)c1sc(Cl)cc1C1=NN(c2nc(-c3ccc(Cl)cc3)cs2)C(c2ccc(F)cc2)C1 (configuration not stated)
9.4 µM	21.1 µM	–	CN(C)c1ccc(C2CC(c3cc(Cl)sc3Cl)=NN2c2nc(-c3ccc(Cl)cc3)cs2)cc1 (configuration not stated)
6.2 µM	15.6 µM	Active	CN(C)c1ccc(C2CC(c3cc(Cl)sc3SCc3ccccc3)=NN2c2nc(-c3ccc(Cl)cc3)cs2)cc1 (configuration not stated)
8.3 µM	19.3 µM	–	CN(C)c1ccc(C2CC(c3cc(Cl)sc3S(N)(=O)=O)=NN2c2nc(-c3ccc(Cl)cc3)cs2)cc1 (configuration not stated)
–	11.5 µM	–	O=C1O[C@H]([C@@H](O)CO)C(O)=C1O [ASCORBIC ACID]

SMILES	IC50 [1]	IC50 [2]	inhibition (INH) [3]
Oc1ncnc2[nH]ncc12 [ALLOPURINOL]	6 µM	–	–
